ChEMBL document CHEMBL1157032, “Synthesis and antimicrobial activity of novel pyrazolo[3,4-d]pyrimidin derivatives” (2010)
Values after ≈ are worked out from the molar mass of the structure shown. Active and inactive are the calls of the source. The calls are words filed in the database; no cut-off is given here.

What was measured:
Assay type in all cases: functional
Escherichia coli [1] = test: Antimicrobial activity against Escherichia coli MTCC 1650 after 24 hrs; conditions: MTCC 1650, 24 h
In short: (§1)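 Agar well diffusion on Mueller Hinton agar seeded with 0.1 mL of a 10⁵ cfu/mL bacterial suspension in 0.85% sterile saline. 6 mm wells received 0.1 mL of each compound dilution in DMSO (1% DMSO; DMSO alone as control). Plates were incubated 24 h at 37 ± 0.5 °C. Read-out was zone of inhibition in mm. MIC was taken as the lowest concentration giving complete growth inhibition.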

Proteus vulgaris [2] = test: Antimicrobial activity against Proteus vulgaris MTCC 1771 after 24 hrs; conditions: MTCC 1771, 24 h; in short: as §1
Pseudomonas aeruginosa = test: Antimicrobial activity against Pseudomonas aeruginosa MTCC 2488 after 24 hrs; conditions: MTCC 2488, 24 h; in short: as §1
Klebsiella pneumoniae [3] = test: Antimicrobial activity against Klebsiella pneumoniae NCIM 2957 after 24 hrs; conditions: NCIM 2957, 24 h; in short: as §1
Staphylococcus aureus [4] = test: Antimicrobial activity against Staphylococcus aureus MTCC 96 after 24 hrs; conditions: MTCC 96, 24 h; in short: as §1
Bacillus subtilis [5] = test: Antimicrobial activity against Bacillus subtilis MTCC 1789 after 24 hrs; conditions: MTCC 1789, 24 h; in short: as §1
Serratia marcescens [6] = test: Antimicrobial activity against Serratia marcescens MTCC 86 after 24 hrs; conditions: MTCC 86, 24 h; in short: as §1
Priestia megaterium [7] = test: Antimicrobial activity against Bacillus megaterium MTCC 1684 after 24 hrs; conditions: MTCC 1684, 24 h; in short: as §1
Aspergillus niger [8] = test: Antimicrobial activity against Aspergillus niger MTCC 1781 after 48 hrs; conditions: MTCC 1781, 48 h
In short: (§2)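 Fungal spore suspensions in sterile distilled water were adjusted to 10⁶ cfu/mL, and 0.1 mL was spread on Sabouraud dextrose agar. 6 mm wells were filled with 0.1 mL of compound dilution in DMSO (1% DMSO; DMSO-only control). Plates were incubated 48 h at 28 ± 0.2 °C, and inhibition zones were measured in mm. MIC was the lowest concentration completely inhibiting growth.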

Aspergillus flavus [9] = test: Antimicrobial activity against Aspergillus flavus MTCC 2501 after 48 hrs; conditions: MTCC 2501, 48 h; in short: as §2
Penicillium chrysogenum [10] = test: Antimicrobial activity against Penicillium chrysogenum MTCC 1996 after 48 hrs; conditions: MTCC 1996, 48 h; in short: as §2
Trichoderma viride [11] = test: Antimicrobial activity against Trichoderma viride MTCC 167 after 48 hrs; conditions: MTCC 167, 48 h; in short: as §2
Candida albicans [12] = test: Antimicrobial activity against Candida albicans MTCC 227 after 48 hrs; conditions: MTCC 227, 48 h; in short: as §2
Escherichia coli [13] = test: Antimicrobial activity against Escherichia coli MTCC 1650 at MIC after 24 hrs by agar diffusion method; in short: as §1
Staphylococcus aureus [14] = test: Antimicrobial activity against Staphylococcus aureus MTCC 96 at MIC after 24 hrs by agar diffusion method; in short: as §1
Bacillus subtilis [15] = test: Antimicrobial activity against Bacillus subtilis MTCC 1789 at MIC after 24 hrs by agar diffusion method; in short: as §1
Serratia marcescens [16] = test: Antimicrobial activity against Serratia marcescens MTCC 86 at MIC after 24 hrs by agar diffusion method; in short: as §1
Priestia megaterium [17] = test: Antimicrobial activity against Bacillus megaterium MTCC 1684 at MIC after 24 hrs by agar diffusion method; in short: as §1
Aspergillus niger [18] = test: Antimicrobial activity against Aspergillus niger MTCC 1781 at MIC after 48 hrs by agar diffusion method; in short: as §2
Aspergillus flavus [19] = test: Antimicrobial activity against Aspergillus flavus MTCC 2501 at MIC after 48 hrs by agar diffusion method; in short: as §2
Penicillium chrysogenum [20] = test: Antimicrobial activity against Penicillium chrysogenum MTCC 1996 at MIC after 48 hrs by agar diffusion method; in short: as §2
Trichoderma viride [21] = test: Antimicrobial activity against Trichoderma viride MTCC 167 at MIC after 48 hrs by agar diffusion method; in short: as §2
Candida albicans [22] = test: Antimicrobial activity against Candida albicans MTCC 227 at MIC after 48 hrs by agar diffusion method; in short: as §2
Proteus vulgaris [23] = test: Antimicrobial activity against Proteus vulgaris MTCC 1771 at MIC after 24 hrs by agar diffusion method; in short: as §1
Klebsiella pneumoniae [24] = test: Antimicrobial activity against Klebsiella pneumoniae NCIM 2957 at MIC after 24 hrs by agar diffusion method; in short: as §1

MIC (Escherichia coli [1]) [µg/mL]	MIC (Proteus vulgaris [2]) [µg/mL]	MIC (Pseudomonas aeruginosa) [µg/mL]	MIC (Klebsiella pneumoniae [3]) [µg/mL]	MIC (Staphylococcus aureus [4]) [µg/mL]	MIC (Bacillus subtilis [5]) [µg/mL]	MIC (Serratia marcescens [6]) [µg/mL]	MIC (Priestia megaterium [7]) [µg/mL]	MIC (Aspergillus niger [8]) [µg/mL]	MIC (Aspergillus flavus [9]) [µg/mL]	MIC (Penicillium chrysogenum [10]) [µg/mL]	MIC (Trichoderma viride [11]) [µg/mL]	MIC (Candida albicans [12]) [µg/mL]	Compound	inhibition zone (IZ) (Escherichia coli [13]) [mm]	inhibition zone (IZ) (Staphylococcus aureus [14])	inhibition zone (IZ) (Bacillus subtilis [15])	inhibition zone (IZ) (Serratia marcescens [16])	inhibition zone (IZ) (Priestia megaterium [17])	inhibition zone (IZ) (Aspergillus niger [18])	inhibition zone (IZ) (Aspergillus flavus [19]) [mm]	also measured
50 (≈ 144 µM)	50 (≈ 144 µM)	50 (≈ 144 µM)	50 (≈ 144 µM)	50 (≈ 144 µM)	50 (≈ 144 µM)	50 (≈ 144 µM)	50 (≈ 144 µM)	250 (≈ 719 µM)	250 (≈ 719 µM)	250 (≈ 719 µM)	250 (≈ 719 µM)	250 (≈ 719 µM)	Cc1cc(-c2csc3nc4[nH]nc(N)c4c(=O)n23)c(O)cc1Cl	12	inactive	inactive	inactive	inactive	9 mm	12	inhibition zone (IZ) (Penicillium chrysogenum [20]): 32 mm; inhibition zone (IZ) (Trichoderma viride [21]): 27 mm; inhibition zone (IZ) (Candida albicans [22]): 17 mm
50 (≈ 152 µM)	50 (≈ 152 µM)	50 (≈ 152 µM)	50 (≈ 152 µM)	50 (≈ 152 µM)	50 (≈ 152 µM)	50 (≈ 152 µM)	50 (≈ 152 µM)	250 (≈ 761 µM)	250 (≈ 761 µM)	250 (≈ 761 µM)	250 (≈ 761 µM)	250 (≈ 761 µM)	Nc1n[nH]c2nc3scc(-c4ccc([N+](=O)[O-])cc4)n3c(=O)c12	10	31 mm	inactive	16 mm	inactive	inactive	16	inhibition zone (IZ) (Proteus vulgaris [23]): inactive; inhibition zone (IZ) (Klebsiella pneumoniae [24]): 13 mm; inhibition zone (IZ) (Penicillium chrysogenum [20]): 32 mm; inhibition zone (IZ) (Trichoderma viride [21]): 29 mm; inhibition zone (IZ) (Candida albicans [22]): 21 mm
50 (≈ 138 µM)	50 (≈ 138 µM)	50 (≈ 138 µM)	50 (≈ 138 µM)	50 (≈ 138 µM)	50 (≈ 138 µM)	50 (≈ 138 µM)	50 (≈ 138 µM)	250 (≈ 690 µM)	250 (≈ 690 µM)	250 (≈ 690 µM)	250 (≈ 690 µM)	250 (≈ 690 µM)	Nc1n[nH]c2nc3scc(-c4ccc(Br)cc4)n3c(=O)c12	14	18 mm	inactive	inactive	inactive	10 mm	10	inhibition zone (IZ) (Proteus vulgaris [23]): inactive; inhibition zone (IZ) (Klebsiella pneumoniae [24]): inactive; inhibition zone (IZ) (Penicillium chrysogenum [20]): 15 mm; inhibition zone (IZ) (Trichoderma viride [21]): 27 mm; inhibition zone (IZ) (Candida albicans [22]): 10 mm
50 (≈ 136 µM)	50 (≈ 136 µM)	50 (≈ 136 µM)	50 (≈ 136 µM)	50 (≈ 136 µM)	50 (≈ 136 µM)	50 (≈ 136 µM)	50 (≈ 136 µM)	250 (≈ 679 µM)	250 (≈ 679 µM)	250 (≈ 679 µM)	250 (≈ 679 µM)	250 (≈ 679 µM)	Nc1n[nH]c2nc3scc(-c4cc(Cl)c(Cl)cc4O)n3c(=O)c12	12	inactive	inactive	inactive	inactive	11 mm	18	inhibition zone (IZ) (Penicillium chrysogenum [20]): 23 mm; inhibition zone (IZ) (Trichoderma viride [21]): 22 mm; inhibition zone (IZ) (Candida albicans [22]): 10 mm
